Assay results taken from ChEMBL document CHEMBL1828511, “Searching for new NO-donor aspirin-like molecules: Furoxanylacyl derivatives of salicylic acid and related furazans” (Bioorg Med Chem, 2011).
Calls of active or inactive are those of the source. No cut-off for these calls is given here.

Tests used:
[1] = Stability of the compound in human serum assessed as half life at 200 uM by RP-HPLC analysis; assay type: ADME, cell-free
Summary of the method: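 Compound added from 10 mM acetonitrile stock to human serum preheated to 37 °C. Disappearance followed by RP-HPLC (C18; acetonitrile/water 55:45, 0.1% TFA). Half-life from pseudo-first-order fit.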

[2] = Antiaggregatory activity in human platelet rich plasma assessed as inhibition of collagen-induced platelet aggregation at 300 uM preincubated for 10 mins before collagen challenge measured after 10 mins by aggregometry; assay type: functional
Summary of the method: (§1)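 PRP from citrated human blood (200g, 20 min). Compound preincubated 10 min, then submaximal collagen (0.8–1.5 µg/mL) added. Light transmission recorded at 37 °C under stirring (1000 rpm) for 10 min. Vehicle 0.5% DMSO. Result is % inhibition versus control. IC50 by nonlinear regression, otherwise % inhibition at 300 µM. At least five experiments.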

Aorta [3] = assay: Vasodilatory activity in Wistar rat thoracic aorta assessed as relaxation of L-phenylephrine-induced vasoconstriction; assay type: functional, tissue-based
Summary of the method: (§2)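 Rat aortic strips equilibrated 120 min, then contracted with phenylephrine. At plateau, cumulative concentrations of vasodilator added. Tension recorded isometrically. Results given as EC50 ± SE. Where tested, ODQ was added to the bath 5 min before contraction.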

[4] = target: Prostaglandin G/H synthase 1 (Homo sapiens) (UniProt P23219); assay: Inhibition of COX1 in human platelets assessed as inhibition of A23187-stimulated TXB2 production at 100 uM pre-incubated for 30 mins before addition of A23187 measured after 10 mins by EIA
Summary of the method: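 Washed human platelets (10⁸ cells/mL) incubated 30 min at 37 °C with compound, diluted from 400-fold DMSO stocks. A23187 (2 µM) then added for 10 min at 37 °C, and reaction stopped with methanol. Supernatant TXB2 measured by EIA. % inhibition versus untreated control, after subtracting no-ionophore background.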

Rattus norvegicus [5] = assay: Antiinflammatory activity in Wistar rat assessed as inhibition of carrageenan-induced paw edema at dose equimolar to 120 mg/kg aspirin, administered intragastrically immediately after carrageenan challenge measured after 3 hrs by water plethysmometer relative to control; assay type: functional; settings: po, route intragastric
Summary of the method: (§3)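 Male Wistar rats (180–200 g). Edema induced by intraplantar 0.1 mL of 1% carrageenan in 1% CMC into the right hindpaw. Compounds given intragastrically in 1% CMC (10 mL/kg) immediately afterwards. Aspirin at 120 mg/kg, others equimolar. Paw volume by water plethysmometer before and at 3 h. Reported as % inhibition versus vehicle (=100). Groups of 6–8, mean ± SEM, Dunnett's test.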

[6] = Stability of the compound in phosphate buffer at pH 7.4 assessed as half life at 100 uM by RP-HPLC analysis; assay type: physicochemical
Summary of the method: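 Compound held at 37 °C, final concentration 100 µM. Aliquots taken over time and analysed by RP-HPLC (C18; acetonitrile/water 55:45 with 0.1% TFA). Pseudo-first-order rate constants and half-lives obtained by fitting remaining ester versus time to one-phase exponential decay.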

Rattus norvegicus [7] = assay: Ulcerogenicity in Wistar rat assessed as damage in gastric mucosa-lesion index at dose equimolar to 120 mg/kg aspirin, administered intragastrically after 3 hrs by stereomicroscopy; assay type: toxicity, organism-based; parameters: dose 120 mg/kg, route intragastric; settings: in vivo, po
Summary of the method: (§4)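 Male Wistar rats (180–200 g), fasted 24 h with water available. Groups of 8–10 given aspirin 120 mg/kg intragastrically, or equimolar doses, in 1% CMC. Killed 3 h later. Glandular mucosa examined under stereomicroscope. Each hemorrhagic lesion scored by greatest length and summed as lesion index. Mean ± SEM, ANOVA with Newman–Keuls test.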

[8] = target: T1, Prostaglandin G/H synthase 2 (Homo sapiens) (UniProt P35354); assay: Inhibition of COX2 in LPS-stimulated human monocytes assessed as inhibition of arachidonic acid-stimulated PGE2 production at 100 uM pre-incubated for 30 mins before addition of arachidonic acid measured after 15 mins by EIA; assay type: cell-based
T1 sequence (whole entry): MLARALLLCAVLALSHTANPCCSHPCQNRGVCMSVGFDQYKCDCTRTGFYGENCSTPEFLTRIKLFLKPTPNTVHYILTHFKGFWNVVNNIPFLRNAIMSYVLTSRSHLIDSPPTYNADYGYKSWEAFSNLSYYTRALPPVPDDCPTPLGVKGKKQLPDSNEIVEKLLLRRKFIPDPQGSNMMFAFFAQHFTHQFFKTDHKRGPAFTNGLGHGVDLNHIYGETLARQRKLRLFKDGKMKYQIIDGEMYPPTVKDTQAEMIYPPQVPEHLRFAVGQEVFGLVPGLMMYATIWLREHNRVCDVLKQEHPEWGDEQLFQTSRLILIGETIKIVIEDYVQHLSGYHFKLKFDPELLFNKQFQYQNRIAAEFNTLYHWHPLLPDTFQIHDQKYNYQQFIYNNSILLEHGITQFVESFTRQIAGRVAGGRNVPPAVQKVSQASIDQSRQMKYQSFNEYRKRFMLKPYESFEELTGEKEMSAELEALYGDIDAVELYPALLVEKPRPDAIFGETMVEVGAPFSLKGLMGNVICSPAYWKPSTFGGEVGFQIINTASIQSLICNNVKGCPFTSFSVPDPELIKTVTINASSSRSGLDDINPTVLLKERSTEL
Summary of the method: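 Human monocytes (10⁶ cells/mL) induced with LPS for 18 h at 37 °C, 5% CO2, then resuspended in FCS-free RPMI-1640. Compound (from 200-fold DMSO stocks) added for 30 min, then arachidonic acid (100 µM) for 15 min. Supernatant PGE2 by EIA. % inhibition versus untreated control, minus no-arachidonate background.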

[9] = Stability of the compound in 0.1 M HCl at pH 1 assessed as compound remaining at 100 uM after 3 hrs by RP-HPLC analysis; assay type: physicochemical; settings: read-out: Stability
[10] = Antiaggregatory activity in human platelet rich plasma assessed as inhibition of collagen-induced platelet aggregation preincubated for 10 mins before collagen challenge measured after 10 mins by aggregometry in presence of 50 uM of sGC inhibitor ODQ; assay type: functional
Summary of the method: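 Collagen-induced aggregation in human PRP run as in the standard assay, with the sGC inhibitor ODQ (50 µM) present. Compound preincubated 10 min before submaximal collagen (0.8–1.5 µg/mL). Light transmission followed 10 min at 37 °C. At least five experiments.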

Aorta [11] = assay: Vasodilatory activity in Wistar rat thoracic aorta assessed as relaxation of L-phenylephrine-induced vasoconstriction in presence of 1 uM sGC inhibitor ODQ; assay type: functional, tissue-based; summary of the method: as §2
[12] = Antiaggregatory activity in human platelet rich plasma assessed as inhibition of collagen-induced platelet aggregation preincubated for 10 mins before collagen challenge measured after 10 mins by aggregometry; assay type: functional; summary of the method: as §1
Thromboxane A2 receptor = target: T2, Thromboxane A2 receptor (Homo sapiens, UniProt P21731); assay: Antagonist activity at thromboxane receptor in human blood assessed as inhibition of U-46619-induced effect; assay type: functional
T2 sequence (P21731 whole entry): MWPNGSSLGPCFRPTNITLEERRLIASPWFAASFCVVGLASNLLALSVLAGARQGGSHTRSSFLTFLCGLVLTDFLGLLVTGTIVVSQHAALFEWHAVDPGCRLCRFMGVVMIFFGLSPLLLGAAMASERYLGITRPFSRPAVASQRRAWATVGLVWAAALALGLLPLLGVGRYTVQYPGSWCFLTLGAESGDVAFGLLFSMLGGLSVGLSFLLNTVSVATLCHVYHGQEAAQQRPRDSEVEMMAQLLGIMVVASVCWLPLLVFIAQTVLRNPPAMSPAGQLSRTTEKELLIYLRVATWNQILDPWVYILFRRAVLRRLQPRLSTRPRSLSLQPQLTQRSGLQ
Summary of the method: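 Citrated human blood pretreated with 1 mM acetylsalicylic acid; PRP made by 200g spin for 20 min. PRP incubated with compound or vehicle (0.5% DMSO), then challenged with U-46619 (0.5–2.5 µM). Aggregation recorded as light transmission at 37 °C with stirring. At least four experiments per compound.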

Rattus norvegicus [13] = assay: Antiinflammatory activity in Wistar rat assessed as inhibition of carrageenan-induced paw edema at 120 mg/kg, administered intragastrically immediately after carrageenan challenge measured after 3 hrs by water plethysmometer relative to control; assay type: functional; settings: po, route intragastric; summary of the method: as §3
Rattus norvegicus [14] = assay: Ulcerogenicity in Wistar rat assessed as damage in gastric mucosa-lesion index at 120 mg/kg, administered intragastrically after 3 hrs by stereomicroscopy; assay type: toxicity, organism-based; parameters: dose 120 mg/kg, route intragastric; settings: in vivo, po; summary of the method: as §4
[15] = Stability of the compound in phosphate buffer at pH 7.4 assessed as compound remaining at 100 uM after 3 hrs by RP-HPLC analysis; assay type: physicochemical; settings: read-out: Stability
Summary of the method: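 Each compound was incubated in pH 7.4 aqueous buffer at a final 100 µM and held at 37 ± 0.5 °C. Aliquots taken at timed intervals were run on RP-HPLC (C18; acetonitrile/water 55:45 with 0.1% TFA; 1.2 mL/min), calibrated linearly over 1–200 µM. Remaining ester versus time was fitted to one-phase exponential decay.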

Chain of Prostaglandin G/H synthase 1 (Homo sapiens) (P23219 whole entry): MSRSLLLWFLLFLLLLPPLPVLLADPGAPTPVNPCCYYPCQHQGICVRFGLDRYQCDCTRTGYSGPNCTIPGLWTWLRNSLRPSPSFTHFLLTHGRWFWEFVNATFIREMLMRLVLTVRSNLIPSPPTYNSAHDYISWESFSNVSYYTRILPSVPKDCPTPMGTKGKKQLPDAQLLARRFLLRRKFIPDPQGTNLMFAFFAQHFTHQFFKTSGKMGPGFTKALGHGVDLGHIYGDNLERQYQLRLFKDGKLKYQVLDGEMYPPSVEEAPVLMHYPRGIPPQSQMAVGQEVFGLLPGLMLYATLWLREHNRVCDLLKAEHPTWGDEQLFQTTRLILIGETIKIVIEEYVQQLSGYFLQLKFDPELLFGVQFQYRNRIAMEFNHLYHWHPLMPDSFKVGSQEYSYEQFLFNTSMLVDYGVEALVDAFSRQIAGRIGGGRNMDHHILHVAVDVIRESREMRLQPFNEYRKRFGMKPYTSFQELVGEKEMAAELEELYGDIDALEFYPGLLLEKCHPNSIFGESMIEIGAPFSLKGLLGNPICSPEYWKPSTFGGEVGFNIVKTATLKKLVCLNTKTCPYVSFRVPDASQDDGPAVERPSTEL

SMILES | half-life at 200 µM [1] [min] | inhibition at 300 µM [2] [%] | Activity (Aorta [3]) | EC50 (Aorta [3]) [µM] | inhibition [4] | inhibition in vivo (Rattus norvegicus [5]) [%] | half-life at 100 µM [6] [min] | UI (Rattus norvegicus [7]) [mm] | inhibition [8] | remaining at 3 h, 100 µM [9] [%] | IC50 [10] [µM] | EC50 (Aorta [11]) [µM] | IC50 [12] [µM] | IC50 (Thromboxane A2 receptor) [µM] | inhibition in vivo at 120 mg/kg (Rattus norvegicus [5]; dose 120 mg/kg) [%] | inhibition in vivo at 120 mg/kg (Rattus norvegicus [13]) [%] | UI (Rattus norvegicus [14]) [mm] | remaining at 3 h, 100 µM [15] [%]
O=C(CCOc1no[n+]([O-])c1-c1ccccc1)Oc1ccccc1C(=O)O | 35 | 17 | Dose-dependent effect | 11 | inactive | 37.6 | 288 | 0.3 | inactive | 98 |  |  |  |  |  |  |  | 
N#Cc1nonc1CSCC(=O)Oc1ccccc1C(=O)O | 14 | 36 |  |  | inactive | 38.9 | 38 | 0.2 | inactive | 96 |  |  |  |  |  |  |  | 
N#Cc1c(CSCC(=O)Oc2ccccc2C(=O)O)no[n+]1[O-] | 13 |  | Dose-dependent effect | 0.04 | inactive | 54.9 | 33 | 1.2 | inactive | 96 | 88 | 2.4 | 7.3 |  |  |  |  | 
O=C(CCOc1nonc1S(=O)(=O)c1ccccc1)Oc1ccccc1C(=O)O | 35 | 2.6 |  |  | inactive | 38.8 | 370 | 0.3 | inactive | 97 |  |  |  |  |  |  |  | 
NC(=O)c1c(CSCC(=O)Oc2ccccc2C(=O)O)no[n+]1[O-] | 27 |  | Dose-dependent effect | 23 | inactive | 39.4 | 45 |  | inactive | 97 | 59 |  | 66 | 38 |  |  |  | 
O=C(O)c1ccccc1O [SALICYLIC ACID] |  |  |  |  |  |  |  | 1.1 |  |  |  |  |  |  | 36.8 |  |  | 
NC(=O)c1nonc1CSCC(=O)Oc1ccccc1C(=O)O | 27 |  |  |  | inactive | 39.6 | 50 | 0.3 | inactive | 97 |  |  | 144 | 39 |  |  |  | 
O=C(CCOc1no[n+]([O-])c1S(=O)(=O)c1ccccc1)Oc1ccccc1C(=O)O | 30 |  | Dose-dependent effect | 0.014 | inactive | 49.6 | 360 | 0.4 | inactive | 96 | 152 | 0.97 | 7.8 |  |  |  |  | 
O=C(CCOc1nonc1-c1ccccc1)Oc1ccccc1C(=O)O | 40 | 12 |  |  | inactive | 38.6 | 318 | 1.2 | inactive | 98 |  |  |  |  |  |  |  | 
CC(=O)Oc1ccccc1C(=O)O [ASPIRIN] | 63 |  |  |  |  |  |  |  |  | 90 |  |  | 54 |  |  | 43 | 50 | 90
